This passage reports IC50 and Stability results from ChEMBL document CHEMBL1146313, “Design and synthesis of piperidine farnesyltransferase inhibitors with reduced glucuronidation potential” (Bioorg Med Chem, 2007).

The nature of data set [1]: Inhibition of human FTase. Summed up: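 Human FTase (50 ng purified enzyme) with His6-K-Ras4B (1 µM) and [3H]farnesyl diphosphate (500 nM) in 50 mM Tris-HCl pH 7.7, 5 mM MgCl2, 5 µM ZnCl2, 2 mM DTT, 0.2% octyl-glucoside. Incubated 30 min at room temperature, stopped with SDS. Protein precipitated with cold trichloroacetic acid and filter-collected, then 3H counted. Percent inhibition calculated against DMSO vehicle control.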

The nature of data set [2]: Metabolic stability in mouse liver microsomes. Format: ADME, Microsome. Summed up: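 Compound at 0.0010 mg/mL final was preincubated 5.0 min at 37 °C with mouse liver microsomes (1.0 mg/mL final, 100 mmol/L potassium phosphate, pH 7.4). Reaction was started with NADPH-generating system, NADPH system plus UDPGA (100 mmol/L), or UDPGA alone, then run 30 min at 37 °C. Quenched with acetonitrile internal standard and read by HPLC. Residual ratio is the 30-min concentration divided by the initial concentration.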

The structures appear in SMILES notation.

In the case of `Cn1cnc(CN2CC[C@@H](c3ccccc3Br)[C@H]([N+](=O)[O-])[C@H]2c2ccccc2)c1` (racemic), the IC50 in data set [1] is > 500 nM. On to `Cn1cncc1CN1CC[C@@H](c2ccccc2Br)[C@H]([N+](=O)[O-])[C@H]1c1ccccc1` (racemic), for which the half-inhibitory concentration (IC50) in data set [1] stood at 17 nM. Still for that read-out and setting: the figure for `CCc1ccccc1[C@@H]1CCN(Cc2cccnc2)[C@@H](c2ccccc2)[C@H]1C(=O)O` (racemic) is > 500 nM. Still for that read-out and setting: the figure for `CCc1ccccc1[C@@H]1CCN(Cc2cccnc2)[C@@H](c2ccccc2)[C@H]1C(C)=O` (racemic) is 42 nM. Same read-out and setting: the figure for `CCc1ccccc1[C@@H]1CCN(Cc2cccnc2)[C@@H](c2ccccc2)[C@H]1C(=O)OC` (racemic) is 95 nM; for `O=[N+]([O-])[C@@H]1[C@@H](c2ccc(O)c(I)c2)N(Cc2cccnc2)CC[C@H]1c1ccccc1Br` (racemic) it is > 500 nM; for `O=[N+]([O-])[C@@H]1[C@@H](c2ccc(O)c(O)c2)N(Cc2cccnc2)CC[C@H]1c1ccccc1Br` (racemic) it is 3.7 nM. As to `COc1cc([C@@H]2[C@@H]([N+](=O)[O-])[C@H](c3ccccc3Br)CCN2Cc2cccnc2)ccc1O` (racemic), the IC50 in data set [1] turned out to be 180 nM.

Consider `CCc1ccccc1[C@@H]1CCN(Cc2cccnc2)[C@H](c2ccc(O)c(N)c2)[C@H]1[N+](=O)[O-]` (racemic), for which, in data set [1], the IC50 worked out at 46 nM.

`CCNc1cc([C@@H]2[C@@H]([N+](=O)[O-])[C@H](c3ccccc3Br)CCN2Cc2cccnc2)ccc1O` (racemic) had an IC50 in data set [1] of 50 nM. The same measure, in the same setting: the figure for `CC(=O)Nc1cc([C@H]2[C@H]([N+](=O)[O-])[C@@H](c3ccccc3Br)CCN2Cc2cccnc2)ccc1O` (racemic) is 27 nM. On the same count and under the same terms, the figure for `COC(=O)Nc1cc([C@H]2[C@H]([N+](=O)[O-])[C@@H](c3ccccc3Br)CCN2Cc2cccnc2)ccc1O` (racemic) is 14 nM. The same measure, in the same setting: the figure for `CCc1ccccc1[C@H]1CCN(Cc2cccnc2)[C@@H](c2ccc(O)c(NS(C)(=O)=O)c2)[C@@H]1[N+](=O)[O-]` (racemic) is 4.6 nM; for `CCS(=O)(=O)Nc1cc([C@H]2[C@H]([N+](=O)[O-])[C@@H](c3ccccc3Br)CCN2Cc2cccnc2)ccc1O` (racemic) it is 5.9 nM; for `NS(=O)(=O)Nc1cc([C@H]2[C@H]([N+](=O)[O-])[C@@H](c3ccccc3Br)CCN2Cc2cccnc2)ccc1O` (racemic) it is 3 nM. Turning to `Cc1ccc(S(=O)(=O)Nc2cc([C@H]3[C@H]([N+](=O)[O-])[C@@H](c4ccccc4Br)CCN3Cc3cccnc3)ccc2O)cc1` (racemic), the concentration for half-maximal inhibition (IC50) in data set [1] is 270 nM. Consider `CCc1ccccc1[C@H]1CCN(Cc2cccnc2)[C@@H](c2ccc(O)c(NS(N)(=O)=O)c2)[C@@H]1[N+](=O)[O-]` (racemic), for which the IC50 in data set [1] was found to be 4.5 nM. Besides, the Stability result in data set [2] is reported as “Stable”.

With `COc1ccc([C@@H]2[C@@H]([N+](=O)[O-])[C@H](c3ccccc3Br)CCN2Cc2cccnc2)cc1` (racemic), the IC50 in data set [1] is > 500 nM.

Regarding `O=[N+]([O-])[C@@H]1[C@@H](c2ccccc2)N(Cc2cccnc2)CC[C@H]1c1ccccc1Br` (racemic), in data set [1], half-maximal inhibition (IC50) required 16 nM. On the same count and under the same terms, the figure for `O=[N+]([O-])[C@@H]1[C@@H](c2ccsc2)N(Cc2cccnc2)CC[C@H]1c1ccccc1Br` (racemic) is 36 nM; for `CCc1ccccc1[C@@H]1CCN(Cc2cccnc2)[C@H](c2ccc(O)c(NCc3ccncc3)c2)[C@H]1[N+](=O)[O-]` (racemic) it is 12 nM.

`O=[N+]([O-])[C@H]1[C@H](c2ccccc2Br)CCN(Cc2cccnc2)[C@H]1c1ccccn1` (racemic): in data set [1], the IC50 turned out to be 25 nM.

Regarding `O=[N+]([O-])[C@@H]1[C@@H](c2cccnc2)N(Cc2cccnc2)CC[C@H]1c1ccccc1Br` (racemic), the IC50 in data set [1] was > 500 nM.

`CS(=O)(=O)Nc1cc([C@H]2[C@H]([N+](=O)[O-])[C@@H](c3ccccc3Br)CCN2Cc2cccnc2)ccc1O` (racemic) registered an IC50 in data set [1] of 4.3 nM.

In turn, `NC(=O)Nc1cc([C@H]2[C@H]([N+](=O)[O-])[C@@H](c3ccccc3Br)CCN2Cc2cccnc2)ccc1O` (racemic) gave an IC50 in data set [1] of 15 nM. Regarding `Nc1cc([C@@H]2[C@@H]([N+](=O)[O-])[C@H](c3ccccc3Br)CCN2Cc2cccnc2)ccc1O` (racemic), the half-maximal inhibitory concentration (IC50) in data set [1] was 13 nM. Compound `CC(C)Nc1cc([C@@H]2[C@@H]([N+](=O)[O-])[C@H](c3ccccc3Br)CCN2Cc2cccnc2)ccc1O` (racemic) had a half-maximal inhibitory concentration (IC50) in data set [1] of 98 nM.

Turning to `CCc1ccccc1[C@H]1CCN(Cc2cccnc2)[C@@H](c2ccc(O)c(NC(N)=O)c2)[C@@H]1[N+](=O)[O-]` (racemic), the IC50 in data set [1] was determined as 6.2 nM. Still for that read-out and setting: the figure for `CCc1ccccc1[C@@H]1CCN(Cc2cccnc2)[C@H](c2ccc(O)c(NCc3ccccc3)c2)[C@H]1[N+](=O)[O-]` (racemic) is 121 nM; for `CCc1ccccc1[C@@H]1CCN(Cc2cccnc2)[C@H](c2ccc(O)c(NCc3ccccn3)c2)[C@H]1[N+](=O)[O-]` (racemic) it is 23 nM; for `CCc1ccccc1[C@@H]1CCN(Cc2cccnc2)[C@H](c2ccc(O)c(NCc3cccnc3)c2)[C@H]1[N+](=O)[O-]` (racemic) it is 24 nM. The same measure, in the same setting: the figure for `O=[N+]([O-])[C@@H]1[C@@H](c2ccc(O)cc2)N(Cc2cccnc2)CC[C@H]1c1ccccc1Br` (racemic) is 5.4 nM. Same read-out and setting: the figure for `O=[N+]([O-])c1cc([C@@H]2[C@@H]([N+](=O)[O-])[C@H](c3ccccc3Br)CCN2Cc2cccnc2)ccc1O` (racemic) is > 500 nM; for `CCc1ccccc1[C@@H]1CCN(Cc2cccnc2)[C@@H](c2ccccc2)[C@H]1C(=O)NC` (racemic) it is > 500 nM. With `O=[N+]([O-])[C@@H]1[C@@H](c2ccc3[nH]cnc3c2)N(Cc2cccnc2)CC[C@H]1c1ccccc1Br` (racemic), the IC50 in data set [1] was > 500 nM. Still for that read-out and setting: the figure for `CCc1ccccc1[C@@H]1CCN(Cc2cccnc2)[C@@H](c2ccccc2)[C@H]1CO` (racemic) is > 500 nM; for `C=CCOC(=O)[C@H]1[C@H](c2ccccc2CC)CCN(Cc2cccnc2)[C@H]1c1ccccc1` (racemic) it is > 500 nM; for `O=[N+]([O-])[C@@H]1[C@@H](c2ccccc2)N(Cc2cnc[nH]2)CC[C@H]1c1ccccc1Br` (racemic) it is > 500 nM. The same measure, in the same setting: the figure for `N#Cc1ccc(Cn2cncc2CN2CC[C@@H](c3ccccc3Br)[C@H]([N+](=O)[O-])[C@H]2c2ccccc2)cc1` (racemic) is 44 nM.
